Molecules are shown by their SMILES.

As usually defined, the IC50 is the concentration at which inhibition is half-maximal.

Assay [1] is described as follows: Antiangiogenesis activity in HUAEC assessed as inhibition of VEGF-induced cell proliferation after 72 hrs by MTT assay. Conditions: Homo sapiens. The class given is functional. Put shortly: (§1)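 Cells were purchased primary endothelial cells, maintained at 37 C in 5% CO2: HUVECs in EGM-2 Bulletkit medium and HUAECs in EGM-2MV Bulletkit medium. For the assay, 3 103 cells/well were seeded in culture medium for 3 h, then switched to 1% FBS EBM-2 for 21 h. VEGF (1 nM) and compounds were added for 72 h. Proliferation was read with WST-8 at 450 nm. Ki8751, a VEGFR2 kinase inhibitor, was the positive control.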

In assay [2] the test system is HUVEC. Description: Antiangiogenesis activity in HUVEC assessed as inhibition of VEGF-induced cell proliferation after 72 hrs by MTT assay. The class given is functional, cell-based. Conditions: Homo sapiens. The procedure, abridged:
as §1
Background: Tetrazolium assays rely on reduction of a dye to a coloured formazan, in cell work by metabolically active cells.

With `C[C@H]1C/C=C/[C@H]2[C@@H]3O[C@]3(C)[C@@H](C)[C@H]3[C@H](Cc4ccccc4)NC(=O)[C@]32OC(=O)O/C=C/[C@@](C)(O)C1=O` [CYTOCHALASIN E], the IC50 in assay [1] was 0.011 µM; in assay [2], 0.0114 µM.
The corresponding values for `Cc1c(O)cc(O)c2c(=O)oc(CO)c(C)c12` [DECARBOXYHYDROXYCITRINONE] are 17.4 µM and 7.6 µM.
The corresponding values for `C=C[C@]1(C)C=C2C(=O)C(O)=C3[C@@](C)(CO)CC[C@@H](O)[C@]3(C)[C@@]2(O)CC1` [LIBERTELLENONE C] are 68.7 µM and 29.7 µM.
The corresponding values for `C=C[C@]1(C)C=C2C(=O)C3=C4[C@@](C)(CC[C@@H](O)[C@]4(C)[C@@]2(O)CC1)[C@@H](O)O3` [LIBERTELLENONE E] are 238 µM and 236 µM.
In the case of `C=C[C@]1(C)C=C2C(=O)C3=C4[C@@](C)(CC[C@@H](O)[C@]4(C)[C@@]2(O)CC1)CO3` [LIBERTELLENONE F], the results for the IC50 in assay [1] and in assay [2] were 97.8 µM and 64.1 µM, respectively.
Turning to `C=C[C@@]1(C)C=C2C(=O)C(O)=C3[C@](C)(C(=O)O)CC[C@@H]4C[C@]34[C@]2(O)C(=O)C1` [MYROCIN A], the IC50 came out at 9.2 µM in assay [1] and 11 µM in assay [2].
The corresponding values for `C=C[C@]1(C)C=C2[C@@H](O)[C@@H]3OC(=O)[C@@]4(C)CC[C@H]5C[C@]5([C@@H]34)[C@@]2(O)C(=O)C1` [MYROCIN D] are 277 µM and 70.8 µM.

The record behind these values is ChEMBL document CHEMBL1811920, “Chemical constituents of a marine fungus, Arthrinium sacchari” (J Nat Prod, 2011).
